p-CIP stab down – compounds decreasing mouse p/CIP protein stability. Q05BA5. F442A p/CIP-EGFP cells, EGFP fluorescence, 16 h. decrease of EGFP signal, % at 10 µM. 0.01% of 290,000 active. AID 1984;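 active means EGFP signal decrease of at least 30% at 10 µM or well 3 SD below plate mean, unless failing retest; inactive means the rest, including hits failing retest or dose response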
Target sequence (Q05BA5 1-1403): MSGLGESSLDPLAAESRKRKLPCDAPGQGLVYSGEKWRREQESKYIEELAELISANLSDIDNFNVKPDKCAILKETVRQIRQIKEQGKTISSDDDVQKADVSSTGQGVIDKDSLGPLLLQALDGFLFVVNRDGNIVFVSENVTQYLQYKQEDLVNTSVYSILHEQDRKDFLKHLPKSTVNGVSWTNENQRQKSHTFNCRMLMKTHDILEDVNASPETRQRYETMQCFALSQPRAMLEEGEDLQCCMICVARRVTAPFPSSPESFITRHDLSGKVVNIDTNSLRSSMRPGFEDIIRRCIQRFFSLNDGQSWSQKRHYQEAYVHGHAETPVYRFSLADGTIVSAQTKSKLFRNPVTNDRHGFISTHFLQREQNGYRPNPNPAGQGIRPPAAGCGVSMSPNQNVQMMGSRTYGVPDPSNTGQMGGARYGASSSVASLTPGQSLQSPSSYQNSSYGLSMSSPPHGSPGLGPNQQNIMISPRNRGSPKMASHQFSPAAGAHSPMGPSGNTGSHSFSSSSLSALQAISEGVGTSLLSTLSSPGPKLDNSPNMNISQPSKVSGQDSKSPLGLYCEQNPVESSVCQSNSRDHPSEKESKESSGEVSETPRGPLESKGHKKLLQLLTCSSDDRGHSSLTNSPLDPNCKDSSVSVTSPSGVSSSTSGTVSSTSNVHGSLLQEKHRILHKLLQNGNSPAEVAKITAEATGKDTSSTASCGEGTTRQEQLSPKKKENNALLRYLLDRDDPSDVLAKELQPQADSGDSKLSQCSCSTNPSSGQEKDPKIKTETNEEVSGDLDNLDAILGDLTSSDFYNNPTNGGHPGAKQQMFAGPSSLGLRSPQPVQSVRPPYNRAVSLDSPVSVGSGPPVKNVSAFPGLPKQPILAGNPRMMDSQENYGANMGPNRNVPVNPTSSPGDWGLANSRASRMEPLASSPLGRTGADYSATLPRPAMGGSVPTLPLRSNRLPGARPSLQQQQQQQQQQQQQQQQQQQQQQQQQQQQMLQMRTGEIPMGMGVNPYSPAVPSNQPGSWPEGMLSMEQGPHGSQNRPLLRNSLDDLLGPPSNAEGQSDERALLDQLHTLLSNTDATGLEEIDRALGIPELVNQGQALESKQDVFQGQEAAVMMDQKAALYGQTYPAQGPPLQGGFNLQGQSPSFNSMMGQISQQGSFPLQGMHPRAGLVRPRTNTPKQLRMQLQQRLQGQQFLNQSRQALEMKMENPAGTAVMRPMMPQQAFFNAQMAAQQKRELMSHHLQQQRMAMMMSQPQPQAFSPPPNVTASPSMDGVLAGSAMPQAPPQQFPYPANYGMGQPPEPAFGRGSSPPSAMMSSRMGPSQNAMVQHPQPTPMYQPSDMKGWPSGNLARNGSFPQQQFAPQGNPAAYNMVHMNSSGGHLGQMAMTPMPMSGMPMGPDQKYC
PP5 primary – inhibitors of human protein phosphatase 5 (PP5); P53041; purified PP5c, OMFP substrate fluorescence; inhibition, % at 6.7 µM; 0.18% of 320,000 active; AID 1987;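 active means inhibition above the campaign's mean inhibition across all tested compounds plus 3 SD, cut at about 9.5% in these data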;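 further: 0% = DMSO only and 100% = 100 µM cantharidin control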
Cardio protect – myocardial damage modulation in H9c2 cells | AID 588492 | protection from H2O2 cell death, % at 20 µM | H9c2 cardiomyocytes, H2O2 injury protection, ATPLite, 2 h | 0.63% of 360,000 active;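 active means compounds giving at least 50% protection of heart cells from peroxide-induced death in the single-dose screen, raw or plate-pattern-corrected value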;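 further: 0% = DMSO wells with peroxide and 100% = DMSO wells without peroxide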
T cruzi inh – T. cruzi replication inhibition | T. cruzi beta-gal in NIH3T3, luminescence, 90 h | inhibition, % (no concentration beside the values) | 1.4% of 300,000 active;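 active means mean inhibition across valid replicates above about 55%, limit read from the data; inconclusive means mean below that limit but half or more replicates reach it; inactive means mean below it, under half of replicates reach it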;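 further: signal also drops with host cell toxicity which is not excluded here; 0% = plate median of DMSO wells and 100% = zero luminescence signal; higher percent means less beta-gal luminescence so fewer parasites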
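System: Mouse NIH/3T3 fibroblasts infected with β-gal-expressing T. cruzi Tulahuen C4 | Quantity: NIH/3T3 cells, 5,000 per well | Reagent: 5000 reporter trypomastigotes per well | Dosing: Compound pinned at 50 nL/well, DMSO | Schedule: 3 h host attachment, then at least 90 h co-culture | Detection: GalScreen luminescence, 60 min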
Fh CTSL1 inh – cathepsin L1 inhibition, PFM18AAP counter-screen; recombinant F. hepatica cathepsin L1, Z-Leu-Arg-MCA fluorescence; inhibition, % at 5.96 µM; 0.49% of 300,000 active; AID 1906;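 active means inhibition above the mean of all tested compounds plus 3 SD, set per screening campaign, cut at about 17% in these data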;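 further: 0% = plate median of test compound wells and 100% = 1 µM Z-Phe-Ala-diazomethylketone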
JMJD2C inh – inhibitors of human GASC-1 (JMJD2C) demethylase. Q9H3R0. 0.069% of 330,000 active. inhibition, % at 2.35 µM. GST-JMJD2C(1-420) H3K9me3 demethylation, DELFIA europium;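 active means more than half of a compound's replicate wells show inhibition beyond 50%, single wells judged on their own value; inconclusive means some, but no more than half, of replicates pass 50% inhibition; inactive means no replicate passes 50% inhibition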;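 further: signal counts dimethyl H3K9 product captured on neutravidin plate; 0% = median of DMSO wells and 100% = 0.3 times that DMSO median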
* = called active by the depositor; ? = inconclusive; . = not tested or not shown. Compounds with a hit are over-represented: about 2.4% of the library has one in this group of screens.

SMILES | p-CIP stab down | PP5 primary | Cardio protect | T cruzi inh | Fh CTSL1 inh | JMJD2C inh
O=C(Cc1ccccc1)Nc1cccc(-c2nc3ncccc3o2)c1 | -9 | 1 | 6 | -3 | 3 | 7
O=C(O)c1ccc(OS(=O)(=O)c2ccc(Cl)s2)cc1 | . | . | -2 | . | . | .
CCc1ccc2[nH]c3nc(N/N=C/c4ccc(O)cc4O)nnc3c2c1 | -12 | 1 | 12 | 57* | 3 | 1
Cc1cccnc1NC(=O)C(c1ccccc1)c1ccccc1 | -14 | 2 | -4 | -3 | 4 | -5
O=C(c1ccc(F)cc1F)N1CCN(c2ccccn2)CC1 | 6 | 0 | -2 | 6 | -2 | 3
COc1cccc(CC2(CO)CCCN(Cc3ccc(CO)o3)C2)c1 (stereo not drawn) | 0 | -3 | -1 | -18 | 5 | 4
Cc1cccc(/C(N)=N/OC(=O)N2CCOCC2)c1 | -2 | 3 | 0 | 60* | 1 | -6
CCCCN1C(=O)C(CC(=O)NC2CCCC2)CC(C(=O)N2CCOCC2)=C1C (stereo not drawn) | . | . | 6 | . | . | .
CCc1cc2c(=O)c(-c3ccc4c(c3)OCCO4)coc2c(CN2CCCCC2C)c1O (stereo not drawn) | 2 | 0 | -4 | 56* | -1 | 1
CC(C)(C)OC(=O)C[C@@H]1C/C=C\C[C@@H](CC(=O)N(CCO)Cc2ccccc2)C(=O)N[C@@H](c2ccccc2)COC1=O | . | . | 34 | . | . | 2
O=C(Nc1cc(Cl)ccc1-n1cncn1)c1cc(S(=O)(=O)N2CCOCC2)ccc1F | -11 | 1 | -1 | 9 | 6 | -9
O=C(Cc1c[nH]c2ccccc12)NCC(=O)Nc1ccc(F)c(F)c1F | . | 1 | 1 | . | . | .
O=C(COC(=O)Cc1ccc(Cl)cc1)NC1CCCC1 | . | -1 | 1 | . | . | -7
CCOC(=O)C1=C(C)N=C2c3ccccc3C(=O)C2C1c1ccc(Cl)cc1 (stereo not drawn) | -9 | 1 | 11 | 61* | 4 | -2
C=CC[n+]1c(/C=C2\C=Cc3cc(C)ccc3N2CC)ccc2ccccc21 | -41 | 5 | -31 | 66* | -1 | -6
O=C(Cn1cncn1)N/N=C/c1cc([N+](=O)[O-])ccc1O | -12 | 1 | 10 | -6 | 5 | 7
CC(Sc1nnc(C(C)Oc2ccc(F)cc2)o1)C(=O)NCc1ccc2c(c1)OCO2 (stereo not drawn) | . | . | 0 | . | . | .
CCCCOc1ccc(/C=N/Nc2cc(N3CCOCC3)nc(C)n2)cc1 | -6 | 5 | 4 | 56* | -3 | 1
CCCN(CCC)S(=O)(=O)c1ccc(C(=O)Nc2nnc(-c3cccc(OC)c3)o2)cc1 | -4 | 2 | 31 | 54 | 2 | -21
CCC(C)Oc1cc(-c2ccnc(Nc3cccc(Cl)c3)n2)ccn1 (stereo not drawn) | 4 | 5 | -16 | 57* | 0 | 6
CC(=O)NCCNc1nc2c(-c3ccccc3)nnn2c2ccccc12 | -8 | 0 | 55* | 35 | 2 | -2
O=C(O)c1ccc2c(c1)C(=O)N(c1ccc([N+](=O)[O-])cn1)C2=O | 4 | 3 | -2 | -14 | -3 | 19
Cc1ccc(S(=O)(=O)CCC(=O)OCC(=O)NC2CCS(=O)(=O)C2)cc1 (stereo not drawn) | . | 0 | 4 | -10 | -47 | -2
CCCN1CCC2(CC1)C(C#N)=C(N)Oc1c2sc2nc(C)cc(C)c12 | -17 | 3 | 12 | 17 | 5 | 0
O=C(c1ccco1)N1CCN(Cc2cc(=O)oc3cc(O)ccc23)CC1 | . | 0 | 34 | . | . | -14
SMILES | p-CIP stab down | PP5 primary | Cardio protect | T cruzi inh | Fh CTSL1 inh | JMJD2C inh
CN(C)CCCNC(=O)c1cc2c3ccccc3n(C)c2s1 | 1 | 3 | 7 | 74* | 1 | 12
CCc1ccc(-c2n[nH]c(=O)c3ccccc23)cc1 | -1 | 1 | 24 | -6 | 2 | 42
CCN(c1ccccc1)S(=O)(=O)c1ccc(C(=O)Nc2nnc(C3CC3)o2)cc1 | -4 | -2 | 23 | 72* | -1 | 0
CC(=O)Nc1cccc(-c2nnc(-c3ccccc3)o2)c1 | 9 | -1 | 5 | -4 | -6 | -4
COc1ccccc1NC(=O)C1CCCN1C(=O)Nc1ccc(F)cc1 (stereo not drawn) | -1 | -3 | 3 | -9 | -2 | 11
COc1cc(-c2nnc(COC(=O)c3cc(C)nc4ccc(C)cc34)o2)cc(OC)c1OC | -11 | 5 | 71* | 1 | -2 | -4
Cc1ccc(O)c(C(=O)c2cc(C(=O)NCCc3ccccc3)c(=O)n(CCc3ccccc3)c2)c1 | -6 | 4 | 20 | 61* | -1 | 0
Clc1ccc(SCCOCCN2CCCCC2)cc1 | -19 | -2 | -2 | ? | -3 | 9
COc1cc(OC)c(/C=N/NC(=O)c2ccncc2)c(OC)c1 | 0 | -1 | 10 | 1 | 1 | -25
CCOC(=O)c1cnc(-n2nc(C)cc2C)nc1NC1CCCCC1 | -13 | 6 | -22 | 76* | -2 | ?
CN(C)S(=O)(=O)c1cccc(NC(=O)COC(=O)c2ccc([N+](=O)[O-])o2)c1 | -4 | -1 | 102* | 9 | -6 | -10
O=C(O)CCC(=O)OCCN(Cc1ccc(Oc2ccc([N+](=O)[O-])cc2)cc1)C(=O)C(Cl)Cl | . | . | 8 | . | . | .
Cc1cc(C)c2nc(N(CCCN(C)C)C(=O)c3ccc4c(c3)CCCC4)sc2c1 | . | 1 | . | 58* | -2 | ?
O=C(NCc1ccccc1)c1onc(CSc2ccccc2)c1C(=O)NCC1CC1 | -6 | 6 | -13 | 58* | 5 | 4
Cc1c(C(O)CN2CCN(Cc3ccc4c(c3)OCO4)CC2)c2ccccc2n1C (stereo not drawn) | -25 | -1 | 15 | 67* | 2 | 0
Cc1nn(Cc2cccc(C(=O)Nc3ccn(Cc4c(F)c(F)cc(F)c4F)n3)c2)c(C)c1[N+](=O)[O-] | 4 | 3 | 9 | 68* | -5 | -6
COc1ccc(Cl)cc1Nc1nc(-c2cccnc2)cs1 | -8 | 6 | 2 | 56* | 3 | -4
COc1cc(C(=O)Nc2nc(-c3ccc(C)cc3)cs2)ccc1OCC(=O)N1CCOCC1 | -22 | 4 | 15 | 55* | 2 | 7
COc1ccc(NC(=S)N(CCc2c(C)[nH]c3ccc(C)cc23)Cc2cccs2)cc1 | -9 | 4 | -6 | 21 | 2 | 4
COc1ccccc1CNC(=O)CCCC(=O)n1nc(C)c2ccccc21 | -4 | 3 | 2 | 3 | -2 | 3
OC(COC(c1ccc(Cl)cc1)c1ccc(Cl)cc1)CN1CCc2ccccc2C1 (stereo not drawn) | 3 | 1 | -12 | 62* | 4 | 17
OC(CNc1ccccc1)COc1ccc(OCC(O)CNc2ccccc2)cc1 (stereo not drawn) | -15 | 1 | -20 | 63* | 0 | 0
CCOC(=O)c1cnc(-n2nc(C)cc2C)nc1Nc1ccc(N(C)C)cc1 | -9 | 2 | 37 | 63* | 2 | -1

Screens: PubChem BioAssay, several laboratories
